Experimental data published in ChEMBL document CHEMBL1141187, “New potential anticancer agents based on the anthranilic acid scaffold: synthesis and evaluation of biological activity” (2005).

Columns and labels:
Format in all cases: functional
[1] = system: NCI-H23; test: Antiproliferative activity against human lung NCI-H23 cell line
Procedure, shortened: (§1)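 Part of the NCI ~60 human tumor cell line panel screen. Each compound was tested at five concentrations in 10-fold dilutions from 10^-4 to 10^-8 M. GI50 is read from dose-response curves as the molar concentration giving 50% inhibition of net cell growth, and is also reported as pGI50 (-log molar).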

[2] = system: SF-268; test: Antiproliferative activity against human CNS SF268 cell line; procedure, shortened: as §1
[3] = system: SN12C; test: Antiproliferative activity against human renal SN12C cell line; procedure, shortened: as §1
[4] = system: MCF7; test: Antiproliferative activity against human breast cancer MCF7 cell line; procedure, shortened: as §1
[5] = system: K562; test: Antiproliferative activity against human leukemia K562 cell line; procedure, shortened: as §1
[6] = system: UACC-62; test: Antiproliferative activity against human melanoma UACC62 cell line; procedure, shortened: as §1
[7] = system: SW-620; test: Antiproliferative activity against human colon SW620 cell line; procedure, shortened: as §1

Row | SMILES | GI50 [1] [µM] | GI50 [4] [µM] | GI50 [5] [µM] | GI50 [7] [µM] | GI50 [2] [µM] | GI50 [3] [µM] | GI50 [6] [µM]
1 | O=C(Oc1ccccc1Cl)c1ccccc1Nc1cccc(C(F)(F)F)c1 | 20 | 33.9 | 2.69 | 8.13 | 20.4 | 23.4 | 17
2 | O=C(Oc1ccc(Cl)cc1)c1ccccc1Nc1ccnc(C(F)(F)F)c1 | 2.82 | 3.72 | 3.63 | 6.61 | 4.37 | 2.95 | 2.63
3 | O=C(Oc1ccc(Cl)cc1Cl)c1ccccc1Nc1ccnc(C(F)(F)F)c1 | 3.55 | 3.63 | 3.02 | 4.57 | 3.09 | 3.02 | 2.29
4 | O=C(Oc1cccnc1)c1cccnc1Nc1ccnc(C(F)(F)F)c1 | 6.31 | 2.69 | 5.13 | 5.5 | 5.62 | 6.46 | 5.75
5 | O=C(Oc1ccccc1Cl)c1cccnc1Nc1ccnc(C(F)(F)F)c1 | 8.71 | 3.63 | 4.57 | 3.72 | 10 | 4.07 | 6.17

The next compounds have a lower GI50 [1] than those just listed; values first:

Row | GI50 [1] [µM] | GI50 [4] [µM] | GI50 [5] [µM] | GI50 [7] [µM] | SMILES | GI50 [2] [µM] | GI50 [3] [µM] | GI50 [6] [µM]
6 | 0.0363 | 0.0457 | 0.0427 | 0.0407 | O=C(Oc1cccnc1)c1ccccc1Nc1ccnc(C(F)(F)F)c1 | 0.331 | 0.0708 | 0.288
7 | 2.57 | 4.68 | 2.4 | 4.57 | O=C(Oc1c(Cl)cc(Cl)cc1Cl)c1ccccc1Nc1ccnc(C(F)(F)F)c1 | 3.89 | 3.09 | 1.74
8 | 0.257 | 0.282 | 0.0513 | 0.363 | O=C(Oc1ccccc1Cl)c1ccccc1Nc1ccnc(C(F)(F)F)c1 | 2.24 | 0.331 | 0.309
9 | 2.4 | 4.79 | 3.24 | 4.37 | O=C(Oc1cccc(Cl)c1)c1ccccc1Nc1ccnc(C(F)(F)F)c1 | 3.02 | 2.95 | 2.04
10 | 2.04 | 7.24 | 0.741 | 4.07 | COc1cccc(OC(=O)c2ccccc2Nc2ccnc(C(F)(F)F)c2)c1 | 4.68 | 5.37 | 3.09
